# Published values from different studies.
# Lines come from different studies, so protocols differ. pIC50: −log10 of the molar value.
# Observed: enzyme activity
# Action: inhibitor
# PARP10: Protein mono-ADP-ribosyltransferase PARP10 (PARP10, Homo sapiens, UniProt Q53GL7)
# HDAC1: Histone deacetylase 1 (HDAC1, Homo sapiens, UniProt Q13547)
# HDAC8: Histone deacetylase 8 (HDAC8, Homo sapiens, UniProt Q9BY41)
SMILES,target,test,setting,pIC50
c1c(N2CCCC2)nc(N2CCCC2)nc1N1CCNCC1,"Caspase-5 (CASP5, Homo sapiens, UniProt P51878)",,with preincubation,6.86
Nc1cnccc1Nc1ccc(Cl)c(Cl)c1,"Uracil-DNA glycosylase (UNG, Homo sapiens, UniProt P13051)",,,< 4.00
O=c1[nH]c2c(nnn2-c2ccc(Br)cc2)c2ccccc12,PARP10,,,< 5.00
c1ccc2c(-c3cnn4cc(-c5ccc(N6CCNCC6)cc5)cnc34)ccnc2c1,"TGF-beta receptor type-2 (TGFBR2, Homo sapiens, UniProt P37173)",,,7.05
COc1ccc(N(Cc2nc(-c3ccccc3)cs2)C(=O)CCCCCC(=O)NO)cc1,HDAC1,,,8.80
Cc1ccc(Cn2nnc3c4ccc(C(F)(F)F)cc4c(=O)[nH]c32)cc1,PARP10,,,< 5.00
COc1ccc(Nc2ncnc3c2ncn3Cc2ccc(C(=O)NO)cc2)cc1,HDAC1,fluorescence,,6.59
COc1cccc(Cn2nnc3c4ccccc4c(=O)[nH]c32)c1,PARP10,,,6.66
COc1ccc(N(Cc2nc(-c3cccc(Cl)c3)cs2)C(=O)CCCCCC(=O)NO)cc1,HDAC1,,,8.31
Cc1ccc(S(=O)(=O)NNc2ccc([N+](=O)[O-])cc2[N+](=O)[O-])cc1,"Polyunsaturated fatty acid 5-lipoxygenase (ALOX5, Homo sapiens, UniProt P09917)",,,5.88
O=C(NO)c1ccc(Cn2cnc3c(Nc4ccc(F)c(Cl)c4)ncnc32)cc1,HDAC8,,,6.81
Cc1ccccc1Cn1nnc2c3ccc(F)cc3c(=O)[nH]c21,PARP10,,,< 5.00
NC/C(=C\F)COc1cccc(Cn2c(=S)[nH]c(=O)c3[nH]cnc32)c1,"Protein-lysine 6-oxidase (Homo sapiens, UniProt P28300)",,,< 4.52
COc1ccc(N(Cc2csc(-c3ccccc3Cl)n2)C(=O)CCCCCC(=O)NO)cc1,HDAC1,,,8.68
O=C(CCCCc1ccc(CO)cc1)C(F)(F)C(F)(F)F,"Cytosolic phospholipase A2 (PLA2G4A, Homo sapiens, UniProt P47712)",,,3.92
O=c1cc(-c2ccccc2)oc2cc(O)c(O)c(O)c12,"Seed linoleate 13S-lipoxygenase-1 (Glycine max, UniProt P08170)",,,5.20
O=c1[nH]c2c(nnn2Cc2c(F)c(F)c(F)c(F)c2F)c2ccc(F)cc12,PARP10,,,< 5.00
COc1ccc(N(Cc2csc(-c3ccc(Br)cc3)n2)C(=O)CCCCCC(=O)NO)cc1,HDAC1,,,9.00
Nc1ccccc1NC(=O)c1ccc(Cn2cnc3c(Nc4ccc(Cl)cc4)ncnc32)cc1,HDAC1,fluorescence,,7.85
CCCOc1ccc(N(Cc2nc(-c3ccccc3)cs2)C(=O)CCCCCC(=O)NO)cc1,HDAC1,,,8.66
COc1cccc(Cn2nnc3c4ccc(F)cc4c(=O)[nH]c32)c1,PARP10,,,5.78
COc1ccc(N(Cc2nc(-c3ccc(Br)cc3)cs2)C(=O)CCCCCC(=O)NO)cc1,HDAC1,,,8.44
O=c1[nH]c2c(nnn2-c2ccccc2)c2ccc(F)cc12,PARP10,,,< 5.00
COc1ccc(N(Cc2nc(-c3ccc(Cl)cc3)cs2)C(=O)CCCCCC(=O)NO)cc1,HDAC1,,,8.77
O=C(NO)c1ccc(Cn2cnc3c(Nc4cccc([N+](=O)[O-])c4)ncnc32)cc1,HDAC8,,,6.93
